In ChEMBL document CHEMBL2021778, “Neurosteroid analogues. 17. Inverted binding orientations of androsterone enantiomers at the steroid potentiation site on γ-aminobutyric acid type A receptors” (J Med Chem, 2012):
Active and inactive are the calls of the source. The rule behind the calls is not given here.

What was measured:
[1] = tested on: Oocyte; assay: Modulation of rat alpha1beta2gamma2L GABAA receptor expressed in Xenopus laevis oocytes assessed as potentiation of GABA-induced chloride currents at 1 uM by electrophysiology assay relative to control; assay type: cell-based
[2] = tested on: Oocyte; assay: Modulation of rat alpha1beta2gamma2L GABAA receptor expressed in Xenopus laevis oocytes assessed as potentiation of GABA-induced chloride currents at 0.1 uM by electrophysiology assay relative to control; assay type: cell-based
[3] = tested on: Oocyte; assay: Modulation of rat alpha1beta2gamma2L GABAA receptor expressed in Xenopus laevis oocytes assessed as potentiation of GABA-induced chloride currents at 0.5 uM by electrophysiology assay relative to control; assay type: cell-based
[4] = tested on: Xenopus laevis; assay: Anesthetic effect on Xenopus laevis tadpole assessed as loss of swimming reflex; assay type: functional, organism-based
Outline: (§1)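 Xenopus laevis tadpoles, N = 10 or more per concentration, at five or more concentrations from 0.01 μM to 30 μM. Loss of righting reflex (LRR) and loss of swimming reflex (LSR) were scored. EC50 and nHill were taken from concentration–response curves. Recovery was checked after an overnight period. Mean ± SEM.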

[5] = tested on: Oocyte; assay: Modulation of rat alpha1beta2gamma2L GABAA receptor expressed in Xenopus laevis oocytes assessed as potentiation of GABA-induced chloride currents at 10 uM by electrophysiology assay relative to control; assay type: cell-based
[6] = tested on: Oocyte; assay: Modulation of rat alpha1beta2gamma2L GABAA receptor expressed in Xenopus laevis oocytes assessed as […] at 10 uM by electrophysiology assay relative to GABA; assay type: cell-based
Outline: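 Rat α1β2γ2L receptors in Xenopus oocytes, two-electrode voltage clamp at −70 mV. Current gated directly by 10 μM compound without GABA, expressed as the ratio to the current from 2 μM GABA. At least four oocytes. Mean ± SEM.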

[7] = Displacement of [35S]TBPS from GABAA receptor picrotoxin binding site in rat brain membranes; assay type: cell membranes
[8] = tested on: Oocyte; assay: Modulation of GABAA receptor alpha1(Q241L)beta2gamma2L mutant expressed in Xenopus laevis oocytes assessed as potentiation of GABA-induced chloride currents at 0.5 uM by electrophysiology assay; assay type: cell-based
Outline: (§2)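 Oocytes were coinjected with α1(Q241L) cRNA plus wild-type β2 and γ2L cRNA. Recording was by two-electrode voltage clamp at −70 mV, 2–5 days after injection. Responses to a sequence of compound applications were normalised, 4 oocytes per receptor type.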

[9] = tested on: Xenopus laevis; assay: Anesthetic effect on Xenopus laevis tadpole assessed as loss of righting reflex; assay type: functional, organism-based; outline: as §1
[10] = tested on: Oocyte; assay: Modulation of GABAA receptor alpha1(Q241L)beta2gamma2L mutant expressed in Xenopus laevis oocytes assessed as potentiation of GABA-induced chloride currents at 1 uM by electrophysiology assay; assay type: cell-based; outline: as §2
[11] = tested on: Xenopus laevis; assay: Anesthetic effect on Xenopus laevis tadpole assessed as loss of swimming reflex at 10 uM; assay type: functional, organism-based
Outline: (§3)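 Tadpoles, 10 per group, exposed at 10 μM. Each animal was scored for swimming reflex, and for death without overnight recovery from loss of swimming reflex. Results are given as the number of animals out of 10.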

[12] = organism: Rattus norvegicus; assay: Displacement of [35S]TBPS from GABAA receptor picrotoxin binding site in rat brain membranes at 10 uM; assay type: cell membranes
[13] = organism: Xenopus laevis; assay: Toxicity in Xenopus laevis tadpole assessed as mortality at 10 uM; assay type: organism-based; details: in vivo; outline: as §3

| Compound | Ratio [1] | Ratio [2] | Activity [3] | EC50 [4] | Ratio [5] | Ratio [6] | IC50 [7] | Activity [8] | EC50 [9] | Activity [10] | Activity [11] | inhibition [12] | Activity [13] |
| --- | --- | --- | --- | --- | --- | --- | --- | --- | --- | --- | --- | --- | --- |
| C[C@@]12CC[C@H](O)C[C@H]1C[C@@H](OCc1ccccc1)[C@@H]1[C@@H]2CC[C@]2(C)[C@H]1CC[C@]21CO1 | 20.3 | 3.47 | inactive | 550 nM | 32.4 | 0.22 | 52 nM | inactive | 310 nM | – | – | – | – |
| C[C@@]12CC[C@H](O)C[C@H]1C[C@@H](OCc1ccccc1)[C@@H]1[C@@H]2CC[C@@]2(C)C(=O)CC[C@@H]12 | 5.74 | 1.25 | – | 2930 nM | 25.2 | 0.11 | 168 nM | – | 1210 nM | inactive | – | – | – |
| C[C@@]12CCC3C(CC[C@@H]4C[C@@H](O)CC[C@@]34C)C1CCC2=O (single isomer, unassigned) | 3.66 | 1.27 | – | – | 18.9 | 0.03 | 311 nM | – | – | – | – | – | – |
| C[C@]12CC[C@@H](O)C[C@@H]1C[C@H](OCc1ccccc1)[C@@H]1[C@@H]2CC[C@]2(C)C(=O)CC[C@@H]12 | 0.9 | 0.97 | – | – | 0.76 | 0 | > 10000 nM | – | > 10000 nM | – | inactive | 35% | – |
| C[C@@]12CC[C@H](O)C[C@H]1CC[C@@H]1[C@@H]2[C@H](OCc2ccccc2)C[C@]2(C)[C@H]1CC[C@]21CO1 | 1.3 | 1.01 | – | 2740 nM | 3.21 | 0.05 | 2050 nM | – | 2640 nM | – | – | – | – |
| C[C@]12CC[C@@H](O)C[C@@H]1CC[C@@H]1[C@@H]2[C@@H](OCc2ccccc2)C[C@@]2(C)[C@H]1CC[C@@]21CO1 | 21.2 | 2.99 | inactive | 270 nM | 31.1 | 0.42 | 15 nM | inactive | 70 nM | – | – | – | – |
| C[C@]12CC[C@@H](O)C[C@@H]1C[C@H](OCc1ccccc1)[C@@H]1[C@@H]2CC[C@@]2(C)[C@H]1CC[C@@]21CO1 | 0.88 | 0.83 | – | 7940 nM | 0.77 | 0.09 | 6750 nM | – | 3220 nM | – | – | – | – |
| C[C@@]12CC[C@H](O)C[C@H]1CCC1C2CC[C@]2(C)C1CC[C@]21CO1 (single isomer, unassigned) | 15.9 | 2.62 | – | – | 26.3 | 0.1 | 467 nM | – | – | – | – | – | – |
| C[C@]12CC[C@@H](O)C[C@@H]1CC[C@@H]1[C@@H]2CC[C@]2(C)C(=O)CC[C@@H]12 [ANDROSTERONE] | 1.41 | 0.97 | – | – | 5.44 | 0.02 | 410 nM | – | – | – | inactive | – | – |
| CC(=O)[C@H]1CC[C@H]2[C@@H]3CC[C@H]4C[C@H](O)CC[C@]4(C)[C@H]3CC[C@]12C [BREXANOLONE] | 3.89 | 1.26 | inactive | – | 9.65 | 0.37 | 74 nM | inactive | – | – | – | – | – |
| C[C@@]12CC[C@H](O)C[C@H]1CC[C@@H]1[C@@H]2[C@H](OCc2ccccc2)C[C@@]2(C)C(=O)CC[C@@H]12 | 0.85 | 0.89 | – | 3450 nM | 0.6 | 0 | > 10000 nM | – | 1960 nM | – | – | – | Toxic |
| C[C@]12CC[C@@H](O)C[C@@H]1CC[C@@H]1[C@@H]2CC[C@@]2(C)[C@H]1CC[C@@]21CO1 | 21.9 | 3.11 | – | – | 33.7 | 0.22 | 105 nM | – | – | – | – | – | – |
| C[C@]12CC[C@@H](O)C[C@@H]1CC[C@@H]1[C@@H]2[C@@H](OCc2ccccc2)C[C@]2(C)C(=O)CC[C@@H]12 | 2.96 | 1.08 | – | 870 nM | 24.4 | 0.2 | 285 nM | – | 200 nM | inactive | – | – | Toxic |
